Laboratory results taken from ChEMBL document CHEMBL1146145, “Isobrassinin and its analogues: novel types of antiproliferative agents” (Bioorg Med Chem Lett, 2006).

Legend:
Details in all cases: read-out: Inhibition
[1] = Cytotoxicity against human HeLa cells at 30 uM; format: cell-based
Summary of the method: (§1)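 MTT assay. Human HeLa (cervix adenocarcinoma), MCF7 (breast adenocarcinoma) and A431 (squamous skin carcinoma) cells were grown in minimal essential medium with 10% foetal bovine serum, antibiotic–antimycotic agents and non-essential amino acids, then seeded in 96-well plates. On day 2 the medium was replaced with compound-containing medium (DMSO final ≤0.1%). Exposure lasted 72 h, followed by 4 h MTT and DMSO solubilization of the formazan.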

[2] = Cytotoxicity against human MCF7 cells at 30 uM; format: cell-based; summary of the method: as §1
[3] = Cytotoxicity against human A431 cells at 30 uM; format: cell-based, A-431; summary of the method: as §1

S=C(NCc1cc2ccccc2[nH]1)SCc1ccccc1
cytotoxicity at 30 µM [1]: 76.1%
cytotoxicity at 30 µM [2]: 89%
cytotoxicity at 30 µM [3]: 70.7%

S=C(NCc1cc2ccccc2[nH]1)Nc1ccccc1
cytotoxicity at 30 µM [1]: 50%
cytotoxicity at 30 µM [2]: 57.4%
cytotoxicity at 30 µM [3]: 45.7%

c1ccc(CSC2=NCc3[nH]c4ccccc4c3S2)cc1
cytotoxicity at 30 µM [1]: 45.8%
cytotoxicity at 30 µM [2]: 37.3%

CNC(=S)NCc1cc2ccccc2[nH]1
cytotoxicity at 30 µM [1]: < 10%
cytotoxicity at 30 µM [2]: < 10%
cytotoxicity at 30 µM [3]: < 10%

CSC(=S)NCc1c[nH]c2ccccc12 [BRASSININ]
cytotoxicity at 30 µM [1]: 25.2%
cytotoxicity at 30 µM [2]: 21.5%

CSC(=S)NCc1cc2ccccc2[nH]1 [ISOBRASSININ]
cytotoxicity at 30 µM [1]: 83.6%
cytotoxicity at 30 µM [2]: 86.2%
cytotoxicity at 30 µM [3]: 78.6%

CSC1=NCc2[nH]c3ccccc3c2S1 [ISOCYCLOBRASSININ]
cytotoxicity at 30 µM [1]: 44.5%
cytotoxicity at 30 µM [2]: < 10%
cytotoxicity at 30 µM [3]: < 10%
